Data from ChEMBL document CHEMBL3351368, “Biphenyl-4-carboxylic acid [2-(1H-indol-3-yl)-ethyl]-methylamide (CA224), a nonplanar analogue of fascaplysin, inhibits Cdk4 and tubulin polymerization: evaluation of in vitro and in vivo anticancer activity” (J Med Chem, 2014).
Active and inactive are the calls of the source. No cut-off for these calls is given here.

Assays:
Tubulin (Homo sapiens) [1] = target: T1, Tubulin (Homo sapiens) (UniProt P68371+Q9H4B7+P0DPH7+P68366+Q13509+Q71U36+P04350+Q3ZCM7+P07437+P68363+Q9BQE3+Q6PEY2+Q13885+Q9BVA1+Q9BUF5); assay: Inhibition of tubulin (unknown origin) polymerization assessed as decrease in Vmax measured at 25 uM by spectrophotometry
[2] = Terminal half life in BALB/c mouse at 10 mg/kg, po; format: ADME, organism-based; parameters: dose 10 mg/kg, route oral; conditions: in vivo, read-out: beta t1/2 (converted)
Method in brief: (§1)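 BALB/c mice given a single dose of 1.0 mg/kg IV or 10 mg/kg orally; plasma concentration followed over time and pharmacokinetic parameters derived from the time-concentration profile.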

[3] = Maximum tolerated dose in ip dosed Swiss mouse assessed as body weight change treated for 5 days; format: ADME, organism-based; conditions: in vivo
Method in brief: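 Swiss albino mice, 6 per group, are dosed intraperitoneally once daily for five days (Q1D x 5) at several doses. The formulation contains Tween 20. Body weight is tracked over a two-week study, and MTD is set as the dose giving >10% weight loss; a drop of >20% is rated highly significant.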

MiaPaCa [4] = assay: Effect on p21 level in p53His273 mutant, pRb+ human MiaPaCa cells at IC50 concentration after 48 hrs by Western blot analysis; format: functional
Homo sapiens = organism: Homo sapiens; assay: Selectivity ratio of IC50 for human CDK2/cyclin A to IC50 for human CDK4/cyclin D1
NCI-H1299 [5] = assay: Cell cycle arrest in human NCI-H1299 cells assessed as accumulation of cells at G0/G1 phase at IC50 concentration after 24 hrs by flow cytometry (reference value: 56%); format: functional
[6] = target: Cyclin-dependent kinase 5/CDK5 activator 1 (Homo sapiens) (UniProt Q00535+Q15078); assay: Inhibition of human CDK5/p35 assessed as enzyme activity at 10 uM; format: protein-complex assay
NCI-H1299 [7] = assay: Cell cycle arrest in human NCI-H1299 cells assessed as accumulation of cells at S phase at IC50 concentration after 24 hrs by flow cytometry (reference value: 21%); format: functional
[8] = Clearance in BALB/c mouse at 1 mg/kg, iv; format: ADME, organism-based; parameters: dose 1 mg/kg, route intravenous; conditions: in vivo
Method in brief: as §1

CYP2C9 = CYP2C9 (Homo sapiens, UniProt P11712); assay: Inhibition of human recombinant CYP2C9 at 10 uM; format: ADME
Tubulin (Homo sapiens) [9] = target: T1, Tubulin (Homo sapiens); assay: Inhibition of tubulin polymerization in p53+, pRb+ human A549 cells assessed as paclitaxel-mediated polymerization treated simultaneously measured after 30 mins by Western blot analysis; format: cell-based
[10] = target: Serine/threonine-protein kinase PLK3 (Homo sapiens) (UniProt Q9H4B4); assay: Inhibition of human Plk3 assessed as enzyme activity at 10 uM
CYP3A4 = CYP3A4 (Homo sapiens, UniProt P08684); assay: Inhibition of human recombinant CYP3A4 at 10 uM; format: ADME
[11] = Antitumor activity against human HCT116 cells xenografted in SCID mouse assessed as inhibition of tumor growth at 100 mg/kg, ip relative to untreated control; format: functional; conditions: HCT-116, ip, route intraperitoneal
Method in brief: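 SCID male mice, 18-25 g, 6-8 weeks old, received 6.6 × 10^6 HCT-116 cells subcutaneously on the dorsal side. Randomized into groups of 7 at 4-6 mm tumors (about 5 days), then dosed intraperitoneally for 9 consecutive days. Tumor size recorded every 2-5 days, weight = L×W²×0.5; %GI = 100 − %T/C. Body weight taken daily relative to start; Student t-test.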

[12] = Cell cycle arrest in mouse BNL-SVA.8 cells assessed as accumulation of cells at G2/M phase at IC50 concentration after 48 hrs by flow cytometry (reference value: 13%); format: functional
Method in brief: (§2)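 Normal (BNL CL2) and SV40 large T-antigen transformed (BNL SV A.8) mouse embryonic hepatic cells were treated at IC50 or IC70 concentration for 48 h. Analysis was by FACS, with apoptosis taken as % cells in the sub-G1 peak. Untreated cells served as control.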

A549 [13] = assay: Reduction Cdk1 level in p53+, pRb+ human A549 cells at IC50 concentration after 24 hrs by Western blot analysis
[14] = target: Platelet-derived growth factor receptor (Homo sapiens) (UniProt P09619+P16234); assay: Inhibition of human PDGFR assessed as enzyme activity at 10 uM; format: protein-complex assay
MiaPaCa [15] = assay: Effect on phosphorylation of Cdk1 at Tyr15 in p53His273 mutant, pRb+ human MiaPaCa cells at IC50 concentration after 48 hrs by Western blot analysis; format: functional
LS174T = assay: Reduction Cdk1 level in p53+, pRb+ human LS 174T cells at IC50 concentration after 24 hrs by Western blot analysis
A549 [16] = assay: Induction of p21 level in p53+, pRb+ human A549 cells at IC50 concentration after 24 hrs by Western blot analysis
[17] = AUC (0 to t) in BALB/c mouse at 1 mg/kg, iv; format: ADME, organism-based; parameters: dose 1 mg/kg, route intravenous; conditions: plasma
Method in brief: as §1

NCI-H460 = assay: Induction of apoptosis in p53+, pRb+ human NCI-H460 cells assessed as fragmented nuclei/distrupted cell membrane at 1 to 10 uM by DAPI staining-based flow cytometry; format: functional; conditions: TDE = time-dependent effect
A549 [18] = assay: Cell cycle arrest in human A549 cells assessed as accumulation of cells at G0/G1 phase at IC50 concentration after 24 hrs by flow cytometry (reference value: 49%); format: functional
NCI-H358 = assay: Cell cycle arrest in human NCI-H358 cells assessed as accumulation of cells at S phase at IC50 concentration after 12 hrs by flow cytometry in presence of nocodazole for 18 hrs (reference value: 10%); format: functional
[19] = Cell cycle arrest in human WI38 cells assessed as accumulation of cells at G2/M phase by flow cytometry; format: functional, cell-based; conditions: WI-38
[20] = Cell cycle arrest in mouse BNL-SVA.8 cells assessed as accumulation of cells at subG1 phase at IC50 concentration after 48 hrs by flow cytometry (reference value: 0%); format: functional
Method in brief: as §2

Tubulin (Homo sapiens) [21] = target: T1, Tubulin (Homo sapiens); assay: Inhibition of tubulin (unknown origin) polymerization assessed as decrease in Vmax measured at 25 uM by spectrophotometry; format: protein-complex assay
Method in brief: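 Purified tubulin polymerisation followed as absorbance increase over about 4000 s. Vmax (mOD/min) is taken as the read-out, with final polymer mass also noted. Compound is tested at 2.5, 5, 10 and 25 µM alongside untreated control, paclitaxel 10 µM (enhancer) and nocodazole 10 µM (inhibitor). Curves are the average of three independent experiments.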

Sequence of Cyclin-dependent kinase 5/CDK5 activator 1 (Homo sapiens) (Q00535 whole entry): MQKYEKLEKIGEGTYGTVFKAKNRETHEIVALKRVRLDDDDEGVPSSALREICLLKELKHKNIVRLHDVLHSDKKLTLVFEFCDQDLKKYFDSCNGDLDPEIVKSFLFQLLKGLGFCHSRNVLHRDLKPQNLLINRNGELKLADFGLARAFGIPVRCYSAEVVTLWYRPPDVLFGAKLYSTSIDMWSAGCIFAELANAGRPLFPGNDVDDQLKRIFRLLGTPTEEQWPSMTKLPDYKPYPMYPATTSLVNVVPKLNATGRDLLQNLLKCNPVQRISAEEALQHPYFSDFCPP
Sequence of Cyclin-dependent kinase 5/CDK5 activator 1 (Homo sapiens) (Q15078 99-307 partner limits assumed): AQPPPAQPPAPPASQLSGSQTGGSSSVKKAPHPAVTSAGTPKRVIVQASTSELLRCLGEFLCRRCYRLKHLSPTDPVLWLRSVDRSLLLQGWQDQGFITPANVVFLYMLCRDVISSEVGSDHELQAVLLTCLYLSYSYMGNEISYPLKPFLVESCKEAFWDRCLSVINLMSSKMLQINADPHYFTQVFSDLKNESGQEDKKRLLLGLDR
Sequence of CYP2C9 (P11712 whole entry): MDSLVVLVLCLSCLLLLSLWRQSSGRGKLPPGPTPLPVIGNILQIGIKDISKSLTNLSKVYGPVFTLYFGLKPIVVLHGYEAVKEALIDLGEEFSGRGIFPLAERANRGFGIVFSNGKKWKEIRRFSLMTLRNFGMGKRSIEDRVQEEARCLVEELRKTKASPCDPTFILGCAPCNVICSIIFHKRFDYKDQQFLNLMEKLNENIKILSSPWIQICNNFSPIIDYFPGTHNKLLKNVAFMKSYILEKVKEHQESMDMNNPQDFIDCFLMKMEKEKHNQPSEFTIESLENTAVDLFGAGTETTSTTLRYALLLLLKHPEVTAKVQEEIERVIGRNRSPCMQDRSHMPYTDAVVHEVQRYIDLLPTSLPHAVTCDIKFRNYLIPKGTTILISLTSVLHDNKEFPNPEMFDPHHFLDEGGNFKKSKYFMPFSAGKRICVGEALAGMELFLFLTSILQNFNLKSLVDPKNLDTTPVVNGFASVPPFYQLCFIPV
Sequence of CYP3A4 (P08684 whole entry): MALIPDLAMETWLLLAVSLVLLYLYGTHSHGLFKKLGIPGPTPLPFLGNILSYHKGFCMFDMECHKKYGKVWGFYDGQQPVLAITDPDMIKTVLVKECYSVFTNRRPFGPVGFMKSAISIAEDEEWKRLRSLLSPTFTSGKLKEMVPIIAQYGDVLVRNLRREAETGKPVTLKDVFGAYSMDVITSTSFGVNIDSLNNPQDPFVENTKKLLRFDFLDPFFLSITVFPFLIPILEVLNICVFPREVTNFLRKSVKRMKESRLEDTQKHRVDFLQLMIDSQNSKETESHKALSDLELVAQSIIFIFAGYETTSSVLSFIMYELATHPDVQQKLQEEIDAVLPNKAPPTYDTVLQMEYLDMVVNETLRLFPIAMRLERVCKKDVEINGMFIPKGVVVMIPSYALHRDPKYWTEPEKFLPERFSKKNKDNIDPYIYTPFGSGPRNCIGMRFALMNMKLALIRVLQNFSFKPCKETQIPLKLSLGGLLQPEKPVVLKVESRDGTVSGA
Sequence of Serine/threonine-protein kinase PLK3 (Homo sapiens) (Q9H4B4 whole entry, looked up): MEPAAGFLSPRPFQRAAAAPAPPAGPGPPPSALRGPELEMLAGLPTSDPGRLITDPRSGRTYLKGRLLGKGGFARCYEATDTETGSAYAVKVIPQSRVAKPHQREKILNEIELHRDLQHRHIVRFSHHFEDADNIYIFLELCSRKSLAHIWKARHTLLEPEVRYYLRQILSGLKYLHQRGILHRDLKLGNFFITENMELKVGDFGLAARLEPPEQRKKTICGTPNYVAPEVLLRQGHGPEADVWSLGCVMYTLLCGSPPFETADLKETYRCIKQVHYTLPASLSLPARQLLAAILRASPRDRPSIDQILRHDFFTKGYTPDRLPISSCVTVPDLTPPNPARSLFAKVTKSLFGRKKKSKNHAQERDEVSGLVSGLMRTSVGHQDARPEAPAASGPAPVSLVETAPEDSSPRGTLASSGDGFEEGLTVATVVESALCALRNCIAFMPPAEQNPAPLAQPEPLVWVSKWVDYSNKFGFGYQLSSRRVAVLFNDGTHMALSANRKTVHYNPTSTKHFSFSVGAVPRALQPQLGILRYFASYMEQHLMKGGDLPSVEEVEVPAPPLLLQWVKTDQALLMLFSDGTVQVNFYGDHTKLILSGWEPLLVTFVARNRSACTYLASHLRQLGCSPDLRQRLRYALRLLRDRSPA

Compound: CN(CCc1c[nH]c2ccccc12)C(=O)c1ccc(-c2ccccc2)cc1
- Activity (milli optical density/minute) (Tubulin (Homo sapiens) [1]): 0.4
- half-life [2]: 1.16 h
- MTD at 120 h [3]: 1000 mg/kg
- Activity (MiaPaCa [4]): inactive
- Ratio IC50 (Homo sapiens): 84
- Activity (NCI-H1299 [5]): 22%
- inhibition [6]: inactive
- Activity (NCI-H1299 [7]): 10%
- clearance [8]: 88.3 mL/min/kg
- inhibition at 10 µM (CYP2C9): 51%
- inhibition (Tubulin (Homo sapiens) [9]): Dose-dependent effect
- inhibition [10]: inactive
- inhibition at 10 µM (CYP3A4): 50%
- inhibition in vivo at 100 mg/kg [11]: 80%
- Activity [12]: 14%
- inhibition (A549 [13]): Active
- inhibition [14]: inactive
- Activity (MiaPaCa [15]): inactive
- inhibition (LS174T): Active
- Activity (A549 [16]): Active
- AUC(0-t) [17]: 187 ng·h/mL
- Activity (NCI-H460): tde
- Activity (A549 [18]): 3%
- Activity (NCI-H358): 10%
- Activity [19]: Active
- Activity [20]: 31%
- Activity (milli optical density/minute) (Tubulin (Homo sapiens) [21]): 0.4
